Shown are actives, neighbours in structure and some others; about 2.2% of the full set was active somewhere.
GalR3 antagonist – GalR3 antagonists in HEK293 cells, primary screen, cell-based, fluorescence readout; Galanin receptor type 3 (Homo sapiens), O60755; HEK293 GalR3-CNG cAMP membrane potential fluorescence; galR3 body fused to GalR1 C-terminus; inhibition, % at 3 µM; 360,000 compounds, 0.44% hits; AID 651719, 2012;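 active means inhibition above the screen-wide average plus 3 SD, cut at about 13% in these data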;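 further: forskolin and galanin both at EC90 stimulate the cells; cAMP rise reported by CNG channel membrane potential dye signal; 0% = forskolin plus galanin with DMSO and 100% = forskolin alone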
Target sequence (O60755 1-299 limits assumed): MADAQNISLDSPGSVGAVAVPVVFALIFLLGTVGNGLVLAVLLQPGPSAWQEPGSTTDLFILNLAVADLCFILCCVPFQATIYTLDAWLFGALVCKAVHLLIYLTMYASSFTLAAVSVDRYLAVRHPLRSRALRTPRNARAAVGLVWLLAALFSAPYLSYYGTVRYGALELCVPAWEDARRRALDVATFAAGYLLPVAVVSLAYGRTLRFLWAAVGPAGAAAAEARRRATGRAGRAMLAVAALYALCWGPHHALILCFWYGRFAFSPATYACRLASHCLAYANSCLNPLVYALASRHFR
SMARCA2 act – SMARCA2 (BRM) function activators, primary screen, cell-based, luminescence, high throughput. MG213 cells, MMTV-luciferase reporter, dexamethasone, overnight. activation, % at 9.1 µM. 370,000 compounds, 1% hits; in the data active means activation above about 7.8%;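 further: 0% = vehicle wells and 100% = reference activator wells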
NR2E3 ag-1 – inhibitors of NR2E3-RetCOR corepressor binding, primary screen, NR2E3 agonist project, biochemical, TR-FRET, GST-NR2E3, biotin-RetCOR. Photoreceptor-specific nuclear receptor (Homo sapiens), Q9Y5X4. 1536-well. inhibition of corepressor binding, % at 4.78 µM. 320,000 compounds, 0.12% hits;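 active means percent inhibition above the cutoff of mean plus 3 SD of all tested compounds, set per screening campaign, cut at about 20% in these data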;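 further: 0% = DMSO wells and 100% = biotin wells as full block of FRET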
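Material: NR2E3–RetCOR corepressor complex / Amount: 1.35 nM GST-NR2E3 / Medium: Tris pH 7.5 / Compound: single nominal compound dose of 4.8 µM / Incubation: 5 h at 4 °C / Technique: TR-FRET, Eu(K)-anti-GST donor, streptavidin-D2 acceptor, ex 340, em 617/671 nm / Read-out basis: percent loss of FRET ratio relative to control wells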
NR2F2 inh – NR2F2 transcriptional activity inhibitors, primary screen, cell-based, luciferase reporter, HEK293T, luminescence; COUP transcription factor 2 (Homo sapiens), P24468; HEK293T NGFI-A luciferase reporter; inhibition, % at 8.6 µM; 370,000 compounds, 0.7% hits; AID 686940, 2013;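 active means inhibition above a per-plate cutoff, mean inhibition of test wells between control levels plus 3 SD, cut at about 38% in these data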;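 further: cells cotransfected with COUP-TFII expression vector driving the NGFI-A reporter; 0% = median of COUP-TF2 test wells and 100% = reporter-only cells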
NR2E3 ag-2 – NR2E3 agonists in two-hybrid cells, primary screen, cell-based, luminescence, CHO-S, Gal4-NCOR/VP16-NR2E3; Photoreceptor-specific nuclear receptor (Homo sapiens), Q9Y5X4; luciferase; inhibition of corepressor binding, % at 3.98 µM; 360,000 compounds, 0.35% hits;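 active means inhibition above the mean of all tested compounds plus 3 SD, cut at about 70% in these data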;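 further: 0% = DMSO with NR2E3 transfected cells and 100% = cells lacking NR2E3 construct; higher means lower luciferase signal from less NR2E3 corepressor binding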
SMARCA2 act conf – SMARCA2 (BRM) function activators, confirmation, cell-based, luminescence, triplicate; shares compounds with SMARCA2 act; activation, % at 9.1 µM; AID 652260, 2013; 3,500 compounds, 30% hits; MG213 cells, MMTV-luciferase with dexamethasone, overnight; MG213 cells expressing E1A, Rb sequestered; DMSO wells 0%, reference activator 100%;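 active means activation above its plate's cutoff, the mean activation of tested wells plus 3 SD, cut at about 7.9% in these data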
GAL4-VP16 Luc – GAL4-VP16 luciferase reporter activation, counter-screen for SMARCA2 (BRM) activator project, cell-based, pG5luc, luminescence, high throughput. 3,500 compounds, 41% hits. HEK293 GAL4-VP16 pG5luc reporter; scaled: DMSO wells 0%, SAHA wells 100%. AID 686939, 2013. activation, % at 9.1 µM. shares compounds with SMARCA2 act;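 active means activation above the solvent-only control well mean plus 3 SD, averaged across control plates, cut at about 5.2% in these data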
Starred values were filed as active, the others as inactive; · = not tested or not shown.

SMILES	GalR3 antagonist	SMARCA2 act	NR2E3 ag-1	NR2F2 inh	NR2E3 ag-2	SMARCA2 act conf	GAL4-VP16 Luc
N#Cc1ccc(S(=O)(=O)N2CCCc3nc(-c4ccc(Br)cc4)ccc32)cc1	-4	6	·	-11	·	·	·
CC(=O)Nc1ccc(C(=O)O)cc1	-4	1	·	-11	-24	·	·
Cc1nc(CS(=O)(=O)c2ccccc2)cc(Sc2ccccc2Cl)n1	0	8.2*	-1	-26	-60	7	6.9*
CCC(=O)N/C(N)=N/c1nc(C)c2cc(OC)ccc2n1	-7	18*	1	-51	-76	35*	13*
Nc1c(Cl)ncnc1N/N=C/c1ccnc2ccccc12	-7	3	-4	-19	3	·	·
COc1ccc(CC(=O)Nc2ccc(-c3cn4cccc(C)c4n3)cc2)cc1OC	-6	0	-3	-5	-23	·	·
O=C(Oc1ccccc1/C=C\C(=O)c1cc2ccccc2o1)c1ccccc1	1	8.7*	1	-55	-42	2	9.6*
C=CCNC(=O)c1c(Cl)cnn1-c1ccc(C)cc1	-8	12*	2	-19	-92	6	5.4*
CNC(=O)c1c(Cl)cnn1-c1ccc(C)cc1	-2	2	1	-39	-106	·	·
Cn1c(C(=O)OCC(=O)NCc2ccco2)cc2sccc21	-2	14*	0	-7	4	1	2
N#C/C(=C\c1ccc(OCc2ccc(C(=O)O)cc2)cc1)C(=O)N1CCOCC1	-2	10*	1	-64	-171	2	15*
C=CCNc1ccc(C(=O)O)cc1	1	9.7*	-1	0	-3	3	-1
CN1CCN(c2ccc3c(c2)Oc2ccccc2CN(Cc2cn(Cc4ccc(F)cc4)nn2)S3(=O)=O)CC1	·	0	·	-16	·	·	·
CCNC(=S)NNC(=O)c1ccccc1OC(F)F	-6	-4	2	-3	1	·	·
Cc1ccc(NC(=O)c2cc3nc(C)cc(C)n3n2)cc1	-4	9.4*	-4	-50	-117	10*	7.9*
Cc1cccc(OCCN2C(=O)c3ccccc3C2=O)c1	0	9.6*	1	-40	-64	4	5
O=C(CSc1nnc(-c2ccco2)o1)c1ccccc1Cl	-6	9.3*	2	-33	-25	6	1
COc1ccc(-c2nc(C#N)c(NCc3cccnc3)o2)cc1OC	0	10*	-3	-10	-1	-2	3
Cc1cccc(OCCCn2c(=O)sc3ccccc32)c1	-1	0	2	-19	-74	·	·
O=[N+]([O-])c1cccc(-c2ccc(C(=S)N3CCN(c4ccc(F)cc4)CC3)o2)c1	-7	9.1*	1	9	2	0	-1
COc1ccc(S(=O)(=O)N2CCCCCC2)c2ccccc12	·	-1	·	1	·	·	·
Cc1ccc(-c2nnc(-c3ccccc3)o2)cc1	-6	3	4	-46	-182	·	·
COCCN(C(=O)c1ccccc1OC1CCN(S(C)(=O)=O)CC1)C(C)C	1	8.1*	2	1	-8	0	1
Cc1ccc2nc(-c3ccccc3)c(Cc3ccsc3)n2c1	-3	4	·	-23	-89	·	·
Clc1ccc2c(NCCNC3CCCCC3)ccnc2c1	2	12*	·	-3	18	-10	1
SMILES	GalR3 antagonist	SMARCA2 act	NR2E3 ag-1	NR2F2 inh	NR2E3 ag-2	SMARCA2 act conf	GAL4-VP16 Luc
CCCC(=O)OC12CCCN(C1)/C(=C/c1cccc(Cl)c1)C2 (stereo not drawn)	·	-4	·	-20	·	·	·
Cc1ccc(-c2cn(-c3ccccc3)c(SCC(N)=O)n2)cc1C	-4	9.8*	0	-83	-62	3	6.6*
O=C(c1ccc2c(c1)C(=O)NC2=O)c1ccc2c(c1)C(=O)NC2=O	-8	-1	·	-7	·	·	·
O=C(CSc1nnc(-c2ccncc2)n1-c1ccccc1)Nc1cccc2ccccc12	·	3	·	12	·	·	·
Cc1cccc(C(=O)OCC(=O)NCC2CCCO2)c1O (stereo not drawn)	-6	9.2*	3	-10	0	1	0
Cc1ccc(C(=O)Nc2ccc(F)cc2)cc1NC1=NC2CS(=O)(=O)CC2S1 (stereo not drawn)	-3	9.8*	2	-13	-11	-5	1
O=S(=O)([N-]c1nc2ccccc2nc1-n1cc[n+](Cc2ccccc2)c1)c1ccc(Br)cc1	-3	11*	0	-6	5	3	0
Cc1nn(-c2ccccc2)c2sc(C(=O)NC3CCCC3)cc12	·	-1	·	14	·	·	·
COCCN(CC(=O)Nc1cccc(C)c1C)C(=O)c1ccc2ccccc2n1	-6	9.0*	2	-24	-63	6	2
CC(=O)Nc1ccc(NC(=O)c2ccc(-c3c(C)noc3C)c3ccoc23)cc1	-5	8.6*	·	-76	-10	-6	10*
CCCCOCCCNC(=O)C[C@H]1C(=O)N(CCCOC)C2=CCCCC[C@]21C(=O)OC	·	0	·	11	·	·	·
CC(CN1C(C)CCCC1C)OC(=O)c1ccccc1F (stereo not drawn)	-3	9.2*	-2	-16	7	0	4
O=C(/C=C/c1ccco1)Nc1nnc(-c2ccco2)s1	-6	3	1	8	-38	·	·
CCN1CCN(CCCN(Cc2ccco2)C(=S)Nc2ccc(Cl)c(C)c2)CC1	0	0	3	2	3	·	·
COC(=O)C1CN(Cc2ccc(F)cc2)CCS(=O)(=O)N1Cc1ccccc1 (stereo not drawn)	·	-7	·	-13	·	·	·
COC(=O)C1CN(Cc2cn(Cc3ccc(F)cc3)nn2)CCS(=O)(=O)N1Cc1ccc(C)cc1 (stereo not drawn)	·	-4	·	12	·	·	·
Oc1csc(Cc2nc(-c3ccc(-c4ccccc4)cc3)cs2)n1	1	3	0	-7	-57	·	·
Cc1ccc2nc(-c3ccc(F)cc3)c(Cc3cccc(Cl)c3)n2c1	-8	13*	·	-52	-126	7	7.3*
